{
  "source": "paper PMC10348038",
  "about": "(Journal of Enzyme Inhibition and Medicinal Chemistry, 2023)",
  "key": {"PD-1/PD-L1 interaction": {"biological_target": "PD-1/PD-L1 interaction (Homo sapiens, UniProt Q9NZQ7)", "sequence (Q9NZQ7 19-238 limits assumed)": "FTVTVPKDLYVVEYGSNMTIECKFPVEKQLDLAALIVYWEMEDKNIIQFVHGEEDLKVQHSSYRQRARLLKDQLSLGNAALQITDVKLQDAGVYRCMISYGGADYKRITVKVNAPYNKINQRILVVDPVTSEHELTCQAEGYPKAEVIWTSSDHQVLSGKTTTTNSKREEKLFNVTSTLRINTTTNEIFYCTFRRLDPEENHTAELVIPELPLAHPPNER", "assay": "HTRF PD1/PD-L1 binding assay", "settings": "IC50 against the PD-1/PD-L1 interaction"}, "MCF-7": {"test_system": "MCF-7", "assay": "CCK-8 cell viability assay, MCF-7", "assay_type": "cell-based", "settings": "Homo sapiens, MCF7, 60 h, read-out: IC50 MCF-7", "in_short": "(§1)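 Cells grown in DMEM or RPMI-1640 with 10% FBS and 1% penicillin-streptomycin at 37 °C, 5% CO2. Seeded in 96-well plates at densities suited to each line's growth rate and settled 8 h, then exposed 60 h to test compound at 0, 1, 2, 4, 8, 16 and 32 μM from 10 mM DMSO stocks. […] CCK-8 added for 0.5–1 h, OD read at 450 nm, viability normalised to control; mean ± SEM, n = 3.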"}, "A549": {"test_system": "A549", "assay": "CCK-8 cell viability assay, A549", "assay_type": "cell-based", "settings": "Homo sapiens, A549, 60 h, read-out: IC50 A549", "in_short": "as §1"}, "p-mTOR": {"test_system": "p-mTOR", "assay": "Western blot of mTOR phosphorylation in MDA-MB-231 cells", "assay_type": "cell-based", "settings": "4 μM, 48 h, MDA-MB-231, Western blot", "in_short": "(§2)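 MDA-MB-231 cells exposed to test compound at 1, 2 and 4 μM for 48 h. Lysates run on SDS-PAGE and transferred to PVDF. Membranes blocked 2 h in 5% BSA/TBST, then probed overnight at 4 °C with antibodies to AKT, p-AKT, mTOR and p-mTOR (1:1000). Mean ± SEM, n = 3.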"}, "MDA-MB-231 tumour": {"test_system": "MDA-MB-231 tumour", "assay": "MDA-MB-231 tumour-bearing nude mouse model", "assay_type": "in vivo, BALB/c nude mice", "settings": "intraperitoneal, every 2 days, nine administrations, nude mice", "in_short": "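Female BALB/c nude mice. MDA-MB-231 cells (within 10 passages) in PBS:Matrigel 1:1 at 3 × 10^7 cells/mL, 100 μL injected subcutaneously into the axilla. From about 200 mm3, test compound given intraperitoneally every 2 days in normal saline with 30% PEG400; cyclophosphamide as comparator. Tumour volume by callipers as length × width² × 0.5. Study ended when control tumours reached 1500 mm3. Tumours excised and weighed; inhibition rate from treated versus control tumour weight.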"}, "PD-L1": {"biological_target": "PD-L1 (Homo sapiens, UniProt Q9NZQ7)", "sequence (Q9NZQ7 19-290)": "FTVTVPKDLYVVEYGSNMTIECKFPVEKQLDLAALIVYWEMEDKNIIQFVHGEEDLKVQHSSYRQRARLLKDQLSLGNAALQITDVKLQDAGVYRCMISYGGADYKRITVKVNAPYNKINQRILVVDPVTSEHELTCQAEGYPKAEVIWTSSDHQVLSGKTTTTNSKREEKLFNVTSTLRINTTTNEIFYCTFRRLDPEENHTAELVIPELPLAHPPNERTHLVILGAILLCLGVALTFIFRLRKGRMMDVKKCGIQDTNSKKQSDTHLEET", "assay": "Western blot of PD-L1 protein expression in MDA-MB-231 cells", "assay_type": "cell-based", "settings": "MDA-MB-231, 48 h, 1, 2 and 4 μM", "in_short": "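MDA-MB-231 cells treated 48 h with test compound at 1, 2 and 4 μM, BMS202 as positive control; in a further arm, 4 μM with or without GSK-3β inhibitor (40 nM) for 48 h. Lysates separated by SDS-PAGE, transferred to PVDF, blocked 2 h in 5% BSA/TBST, probed overnight at 4 °C with anti-PD-L1 (1:1000). Mean ± SEM, n = 3.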"}, "p-AKT1 (Ser473)": {"test_system": "p-AKT1 (Ser473)", "assay": "Western blot of AKT phosphorylation in MDA-MB-231 cells", "assay_type": "cell-based", "settings": "4 μM, 48 h, MDA-MB-231, Western blot", "in_short": "as §2"}, "MDA-MB-231 cells [1]": {"test_system": "MDA-MB-231 cells", "assay": "Wound healing assay", "assay_type": "cell-based"}, "MRC-5 cells": {"test_system": "MRC-5 cells", "assay": "CCK-8 cell viability assay, normal MRC-5 cells", "assay_type": "cell-based", "settings": "for IC50: Homo sapiens, MRC5, 60 h, read-out: IC50 MRC-5", "in_short": "as §1"}, "PD-L1 mRNA": {"test_system": "PD-L1 mRNA", "assay": "qPCR of PD-L1 mRNA in MDA-MB-231 cells", "assay_type": "cell-based", "settings": "MDA-MB-231, 48 h"}, "MDA-MB-231 cells [2]": {"test_system": "MDA-MB-231 cells", "assay": "Colony formation assay", "assay_type": "cell-based", "settings": "for Clone formation, result in words: positive controls, BMS-202 at 1 µM", "in_short": "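MDA-MB-231 seeded at 500 cells/well in 6-well plates, in triplicate. […] Medium renewed every three days. At two weeks: PBS washes, 15 min fixation in 4% paraformaldehyde, 1% crystal violet stain. Colonies of more than 500 cells counted by image analysis; mean ± SEM, n = 3.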"}, "HCC827": {"test_system": "HCC827", "assay": "CCK-8 cell viability assay, HCC827", "assay_type": "cell-based", "settings": "Homo sapiens, HCC827, 60 h, read-out: IC50 HCC827", "in_short": "as §1"}, "MDA-MB-231 cells [3]": {"test_system": "MDA-MB-231 cells", "assay": "CCK-8 cell viability assay, MDA-MB-231", "assay_type": "cell-based", "settings": "Homo sapiens, MDA-MB-231, 60 h, read-out: IC50 MDA-MB-231", "in_short": "as §1"}, "MDA-MB-231 cells [4]": {"test_system": "MDA-MB-231 cells", "assay": "Flow cytometry apoptosis analysis", "assay_type": "cell-based", "settings": "48 h"}},
  "data": [
    {"smiles": "N#Cc1cccc(COc2cc(OCc3cccc(-c4cc(F)ccc4F)c3F)ccc2CNCCO)c1", "note": "[7b-2, 3-[2-[(2-Hydroxy-ethylamino)-methyl]-5-(2,2',5'-trifluoro-biphenyl-3-ylmethoxy)-phenoxymethyl]-benzonitrile]", "values": [
      {"measurement": "IC50", "setting": "PD-1/PD-L1 interaction", "value": "< 1", "unit": "µM"}
    ]},
    {"smiles": "N#Cc1cncc(COc2cc(OCc3cccc(-c4cc(F)ccc4F)c3F)ccc2CNCCO)c1", "note": "[7b-4, 5-[2-[(2-Hydroxy-ethylamino)-methyl]-5-(2,2',5'-trifluoro-biphenyl-3-ylmethoxy)-phenoxymethyl]-nicotinonitrile]", "values": [
      {"measurement": "IC50", "setting": "PD-1/PD-L1 interaction", "value": "< 1", "unit": "µM"}
    ]},
    {"smiles": "Cc1c(COc2ccc(CNCCN)c(OCc3ccccc3)c2)cccc1-c1ccccc1F", "note": "[12j-4, N^1-[2-Benzyloxy-4-(2'-fluoro-2-methyl-biphenyl-3-ylmethoxy)-benzyl]-ethane-1,2-diamine]", "values": [
      {"measurement": "IC50", "setting": "MCF-7", "value": "4.71 ± 0.44", "unit": "µM"},
      {"measurement": "IC50", "setting": "A549", "value": "7.79 ± 0.69", "unit": "µM"},
      {"measurement": "Inhibition rate of phosphorylated mTOR expression", "setting": "p-mTOR", "value": 40, "unit": "%"},
      {"measurement": "Tumour inhibition rate", "setting": "MDA-MB-231 tumour; 10 mg/kg", "value": 39.04, "unit": "%"},
      {"measurement": "Tumour inhibition rate", "setting": "MDA-MB-231 tumour; 20 mg/kg", "value": 62.54, "unit": "%"},
      {"measurement": "PD-L1 protein expression, result in words", "setting": "PD-L1", "value": "down-regulated"},
      {"measurement": "Inhibition rate of AKT type I phosphorylated form expression", "setting": "p-AKT1 (Ser473)", "value": 90, "unit": "%"},
      {"measurement": "inhibition at 1 µM", "setting": "MDA-MB-231 cells [1]; Homo sapiens, MDA-MB-231, read-out: Migration inhibition rate", "value": 50, "unit": "%"},
      {"measurement": "IC50", "setting": "MRC-5 cells", "value": "10.3 ± 0.12", "unit": "µM"},
      {"measurement": "IC50 against MRC-5 cells relative to IC50 against MDA-MB-231 cells", "setting": "MRC-5 cells; selectivity normal vs cancer cells", "value": 3.83, "unit": "fold"},
      {"measurement": "PD-L1 mRNA, result in words", "setting": "PD-L1 mRNA", "value": "decreased"},
      {"measurement": "MDA-MB-231 cells' proliferation rate (clone formation)", "setting": "MDA-MB-231 cells [2]; 1 µM, treated 24 h, colonies after two weeks", "value": 40, "unit": "%"},
      {"measurement": "IC50", "setting": "HCC827", "value": "3.24 ± 0.09", "unit": "µM"},
      {"measurement": "IC50", "setting": "MDA-MB-231 cells [3]", "value": "2.68 ± 0.27", "unit": "µM"},
      {"measurement": "Apoptotic ratio", "setting": "MDA-MB-231 cells [4]; 4 μM", "value": "exceeded 40.42%"}
    ]},
    {"smiles": "COc1c(COc2ccc(CN[C@H](CO)C(=O)O)c(OCc3cncc(C#N)c3)c2)cccc1-c1ccccc1F", "note": "[13h-1, N-[2–(5-Cyano-pyridin-3-ylmethoxy)-4-(2'-fluoro-2-methoxy-biphenyl-3-ylmethoxy)-benzyl]-D-serine]", "values": [
      {"measurement": "IC50", "setting": "MCF-7", "value": "4.81 ± 0.45", "unit": "µM"},
      {"measurement": "IC50", "setting": "A549", "value": "7.27 ± 0.71", "unit": "µM"},
      {"measurement": "IC50", "setting": "MRC-5 cells", "value": "9.31 ± 0.16", "unit": "µM"},
      {"measurement": "IC50", "setting": "HCC827", "value": "6.16 ± 0.76", "unit": "µM"},
      {"measurement": "IC50", "setting": "MDA-MB-231 cells [3]", "value": "4.67 ± 0.79", "unit": "µM"}
    ]},
    {"smiles": "COc1c(COc2cc(OCc3cccc(C#N)c3)c(CNCCO)cc2Cl)cccc1-c1ccccc1F", "note": "[13h-3, 3-{4-Chloro-5–(2'-fluoro-2-methoxy-biphenyl-3-ylmethoxy)-2-[(2-hydroxy-ethylamino)-methyl]-phenoxymethyl}-benzonitrile]", "values": [
      {"measurement": "IC50", "setting": "MCF-7", "value": "5.52 ± 0.57", "unit": "µM"},
      {"measurement": "IC50", "setting": "A549", "value": "13.5 ± 0.86", "unit": "µM"},
      {"measurement": "IC50", "setting": "MRC-5 cells", "value": "11.1 ± 0.2", "unit": "µM"},
      {"measurement": "IC50", "setting": "HCC827", "value": "5.65 ± 0.56", "unit": "µM"},
      {"measurement": "IC50", "setting": "MDA-MB-231 cells [3]", "value": "4.96 ± 0.82", "unit": "µM"}
    ]},
    {"smiles": "COc1nc(OCc2cccc(-c3ccccc3)c2C)ccc1CNCCNC(C)=O", "note": "[BMS-202, reference compound]", "values": [
      {"measurement": "Migration inhibition, result in words", "setting": "MDA-MB-231 cells [1]; MDA-MB-231, positive control", "value": "can hardly inhibit the cancer cells’ migration"},
      {"measurement": "Clone formation, result in words", "setting": "MDA-MB-231 cells [2]", "value": "scarce inhibition activity"}
    ]},
    {"smiles": "CC(=O)O[C@H]1C(=O)[C@@]2(C)[C@H]([C@H](OC(=O)c3ccccc3)[C@]3(O)C[C@H](OC(=O)[C@H](O)[C@@H](NC(=O)c4ccccc4)c4ccccc4)C(C)=C1C3(C)C)[C@]1(OC(C)=O)CO[C@@H]1C[C@@H]2O", "note": "[paclitaxel, reference compound]", "values": [
      {"measurement": "Clone formation, result in words", "setting": "MDA-MB-231 cells [2]", "value": "Few colonies can be observed"},
      {"measurement": "Tumour cell apoptosis", "setting": "MDA-MB-231 cells [4]; 1 μM", "value": "approximately 60%"}
    ]}
  ]
}
